Source: PubChem BioAssay (Johns Hopkins Ion Channel Center)
KCNK9 inh – blocks the human KCNK9 two-pore domain potassium channel. Q9NPC2. HEK293 KCNK9, FluxOR thallium flux fluorescence; active compounds read low. B-score at 10 µM. actives 1.2% (n = 310,000). AID 488922;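 active = ratio B-score over 3 SD below the library mean, with starting fluorescence within 5 SD of its mean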;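 also: negative B-score means less thallium flux so channel inhibition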
KCNQ1 block – human KCNQ1 channel inhibition; actives 1.3% (n = 310,000); P51787; CHO-K1 KCNQ1, FluxOR thallium flux fluorescence; active compounds read high; AID 2642; B-score at 10 µM;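 active = compounds whose thallium flux B-score, printed positive for inhibition, exceeds three library SD while starting fluorescence stays within three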;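 also: channel opened by potassium depolarization with thallium stimulus after 20 min compound exposure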
KCNK3 block – human KCNK3 channel inhibition, primary screen | B-score at 10 µM | CHO-KCNK3 thallium flux, FluxOR fluorescence; active compounds read low | actives 0.84% (n = 340,000);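 active = B-score under library mean minus 4 SD, starting fluorescence ratio at most library mean plus 5 SD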;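 also: more negative B-score means stronger inhibition of thallium flux through KCNK3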
hERG rescue – compounds protecting human hERG from proarrhythmic drug block | Q12809 | CHO-hERG, FluxOR thallium flux, dofetilide IC70 present | activation (rescue from dofetilide block), less the hit threshold, % at 10 µM | actives 0.51% (n = 310,000) | AID 1511;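 active = activation above the mean of controls blocked by dofetilide plus 5 SD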;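 also: thallium influx through hERG after potassium depolarization seen as dye fluorescence rise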
KCNQ1 pot – potentiators or activators of human KCNQ1 potassium channel; B-score at 10 µM; CHO-K1 KCNQ1, thallium flux FluxOR fluorescence; active compounds read high; P51787; actives 0.35% (n = 310,000);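 active = fluorescence ratio B-score, a plate-corrected score, at least three library SD, with initial intensity B-score within 5 SD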
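System: CHO-K1 cells stably expressing KCNQ1 / Medium: assay buffer for compound exposure, DMSO matched across wells / Reagent: thallium- and potassium-containing depolarizing buffer / Compound: one concentration, matched DMSO / Incubation: 20 min compound pretreatment at room temperature / Measured by: kinetic FluxOR fluorescence, 10 s baseline plus 110 s post-stimulus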
KCNK9 inh conf – confirmation of human KCNK9 potassium channel inhibitors | shares compounds with KCNK9 inh | HEK293 KCNK9 cells, FluxOR thallium flux fluorescence | inhibition, % at 10 µM | actives 43% (n = 4,900) | AID 492992;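 active = thallium signal inhibited by more than 5 SD of the compound-free buffer control wells, on both duplicate plates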;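 also: 0% = assay buffer control wells without compound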
Kir2-1 spec – tests whether KCNK9 modulators also affect mouse Kir2.1. shares compounds with KCNK9 inh. Kir2.1 cells, FluxOR thallium flux fluorescence. inhibition, % at 10 µM. actives 4% (n = 4,900);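 active = thallium signal drop more than 5 SD beyond the mean of the no-compound control wells, seen in both duplicate plates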;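 also: signal is fluorescence rise after thallium addition divided by baseline fluorescence; plate controls were assay buffer only for no effect and full block by chlorpromazine control for full effect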
Target sequence (P35561 whole entry, looked up): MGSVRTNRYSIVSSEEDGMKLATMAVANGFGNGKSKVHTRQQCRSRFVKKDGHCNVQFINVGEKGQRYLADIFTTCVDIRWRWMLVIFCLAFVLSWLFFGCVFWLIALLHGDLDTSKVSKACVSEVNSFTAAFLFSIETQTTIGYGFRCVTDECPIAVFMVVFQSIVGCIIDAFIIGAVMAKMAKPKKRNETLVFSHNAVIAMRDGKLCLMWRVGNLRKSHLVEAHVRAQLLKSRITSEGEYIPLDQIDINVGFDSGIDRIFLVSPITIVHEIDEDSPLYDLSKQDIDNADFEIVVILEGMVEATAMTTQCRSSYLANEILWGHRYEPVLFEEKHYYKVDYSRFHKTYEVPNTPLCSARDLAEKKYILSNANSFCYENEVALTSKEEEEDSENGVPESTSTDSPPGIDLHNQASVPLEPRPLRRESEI
HEK293 Tl ctr – non-induced cell nonspecific activity of KCNK9 modulators | shares compounds with KCNK9 inh | non-induced KCNK9-HEK293, FluxOR thallium flux | inhibition, % at 10 µM | actives 40% (n = 4,900);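 active = thallium signal drop beyond 5 SD of the untreated control mean, on both duplicate plates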;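 also: plate controls were buffer only IC0 wells for no effect and SID17386958 at its maximal inhibitory level for full effect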
An asterisk follows results filed as active; i = inactive; x = no result given. This is a sample that favours compounds with a hit; in the whole collection about 3.1% have one here.

SMILES	KCNK9 inh	KCNQ1 block	KCNK3 block	hERG rescue	KCNQ1 pot	KCNK9 inh conf	Kir2-1 spec	HEK293 Tl ctr
CCN(C(=O)/C=C/c1ccccc1)C1CCCCC1	i	i	i	-10	i	i	i	i
Cc1[nH]nc(-c2ccc(O)c(C)c2O)c1Oc1ccccc1	-14*	i	i	-17	i	34%*	i	i
Cc1cc(C)n(C(=O)c2ccc(C)c(Br)c2)n1	i	i	i	-7	i	i	i	i
Cn1c(C(=O)N2CCc3ccccc3C2)cc2oc3ccccc3c21	i	i	i	-2	i	x	x	x
Cc1ccc(C(C[N+](=O)[O-])c2c(N)n(C)c(=O)n(C)c2=O)cc1 (stereo not drawn)	i	i	i	-6	i	x	x	x
Cc1c(NC(=O)c2ccc(Br)s2)c(=O)n(-c2ccccc2)n1C	i	i	i	-14	i	x	x	x
O=C(COc1ccccc1[N+](=O)[O-])N(Cc1ccco1)C1CCS(=O)(=O)C1 (stereo not drawn)	i	i	i	-2	i	x	x	x
CCN(CC)c1ccc(/C=N/N2CCN(Cc3ccc(C)cc3)CC2)c(O)c1	i	i	i	-5	i	i	i	i
CC(C)(C)c1ccc(C(=S)N2CCN(c3ccccc3)CC2)cc1	i	6*	i	-8	i	i	i	i
COc1cc(C2Nc3ccccc3C(=O)N2c2ccccc2)ccc1O (stereo not drawn)	i	i	i	-3	i	x	x	x
CCOc1cc(CN2CCCC(C(=O)c3cccc(C(F)(F)F)c3)C2)ccc1O (stereo not drawn)	i	i	i	-20	i	i	i	i
O=C(Oc1ccc2ccccc2c1)c1cncc(Br)c1	i	i	i	-9	i	x	x	x
Cc1cccc(NC(=O)c2ccc(COc3ccc(Cl)cc3Cl)o2)n1	i	i	i	-4	i	i	i	i
Cc1ccc(CNC(=O)Nc2ccc(OC(F)(F)F)cc2)n1C	i	i	i	-5	i	x	x	x
Cc1ccc(C(=O)NCCSc2ccc(Cl)cc2)cc1[N+](=O)[O-]	i	i	i	-23	i	i	i	i
CC(C)(C)OC(=O)N1CCC(C(=O)Nc2ccc(C(=O)NCCc3ccccc3)cc2)CC1	x	x	i	x	x	x	x	x
Cc1cc(Br)cc2c1NC(=O)C2(c1c(C)n(C)n(-c2ccccc2)c1=O)c1c(C)n(C)n(-c2ccccc2)c1=O	i	i	i	-15	i	x	x	x
COc1ccc(CCC(=O)OCC(=O)NC(=O)c2ccc(Cl)cc2)cc1	x	x	i	x	x	x	x	x
CC(=O)N(CCC(c1ccco1)C(C)C)Cc1ccc(OC(C)C)cc1 (stereo not drawn)	-16*	i	i	-16	i	37%*	i	43%*
CN(C)CC/C=C1/c2cc(F)ccc2Sc2ccc(Cl)cc21	i	i	i	-7	i	i	i	i
COc1ccc(OC)c(-c2csc(NC(=O)CSc3ccc(Br)cc3)n2)c1	i	i	i	-6	i	x	x	x
Cc1cc(NC(=O)/C=C/c2ccccc2Cl)n(-c2nc3ccccc3[nH]2)n1	-9.1*	i	i	-8	i	i	i	26%*
CCNc1nc(CSc2ccccc2)nc2sc(C)c(C)c12	i	i	i	-4	i	x	x	x
O=C(Nc1ccncc1)c1cc(-c2cccc(Br)c2)nc2ccccc12	i	i	i	-16	i	x	x	x
O=C(NCc1ccc(Cl)cc1)C(=O)NCC1OCCN1S(=O)(=O)c1cc(F)ccc1F (stereo not drawn)	i	i	i	-11	i	x	x	x
CC1(c2nnc(-c3cccc(Cl)c3)o2)CC(c2c(Cl)cccc2Cl)=NO1 (stereo not drawn)	-10*	i	i	-24	i	58%*	i	29%*
CCc1ccccc1NC1c2ccccc2C(=O)N1Cc1ccco1 (stereo not drawn)	i	i	i	-11	i	x	x	x
